From ChEMBL document CHEMBL1157181, “Novel antioxidant agents deriving from molecular combination of Vitamin C and NO-donor moieties” (Bioorg Med Chem, 2008)
Active and inactive are the calls of the source. The rule behind the calls is not given here.

Legend:
Hepatocyte [1] = assay: Antioxidant activity Wistar rat hepatocyte membrane assessed as Fe(3+)-ADP/NADPH-induced lipid peroxidation by TBA assay; type: functional, cell-based
In short: (§1)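 Microsomes from male Wistar rat liver (180–200 g) in Tris-HCl/KCl pH 7.4 (2 mg protein/mL) with ADP 1 mM and FeCl3 50 μM, plus compound in DMSO (≤5%). Peroxidation started with NADPH 0.4 mM at 37 °C and sampled to 30 min. TBARS read at 543 nm against an MDA standard. Inhibition is taken from the 30-min plateau, with IC50 by nonlinear regression.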

Aorta [2] = assay: Vasorelaxation activity in Wistar rat thoracic aorta assessed as inhibition of L-phenylephrine-induced contraction; type: functional, tissue-based
In short: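 Endothelium-denuded thoracic aorta strips from male Wistar rats (180–200 g) equilibrated 120 min and contracted with 1 μM L-phenylephrine. At plateau, cumulative concentrations of the test agent are added. EC50 is given ± SEM (μM).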

Aorta [3] = assay: Vasorelaxation activity in Wistar rat thoracic aorta assessed as inhibition of L-phenylephrine-induced contraction in presence of 1 uM 1H-[1,2,4]oxadiazolo[4,3-a]quinoxalin-1-one; type: functional, tissue-based
In short: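 Denuded Wistar rat aortic strips with 1 μM ODQ added to the bath 5 min before contraction with 1 μM L-phenylephrine. Cumulative relaxant concentrations are added at plateau, and EC50 is given ± SEM (μM).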

[4] = Dissociation constant, pKa of the compound; type: physicochemical
In short: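 Potentiometric titration, at least four runs per compound, of about 1 mM aqueous solutions with ionic strength 0.15 M (KCl). Solutions acidified to pH 1.8 with 0.5 N HCl, then titrated with standardised 0.5 N KOH to pH 10.5, under argon at 25.0 ± 0.1 °C. For poorly soluble compounds, at least five titrations in 15-50 wt% methanol, extrapolated to zero cosolvent (Yasuda-Shedlovsky).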

[5] = Distribution coefficient, log D at pH 1.0 after 4 hrs by shake flask method; type: physicochemical; settings: octanol/water
In short: (§2)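 Shake-flask n-octanol/buffer partition at room temperature, pH 1.0 (HCl) or pH 7.4 (phosphate), ionic strength 0.15 M KCl. Phases are presaturated by shaking for 4 h. Solute is about 0.1 mM in the aqueous phase, shaken about 20 min and centrifuged. Aqueous concentration is read by UV at λmax, with at least seven log D values per compound.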

[6] = Distribution coefficient, log D at pH 7.4 after 4 hrs by shake flask method; type: physicochemical; settings: octanol/water; in short: as §2
Hepatocyte [7] = assay: Antioxidant activity Wistar rat hepatocyte membrane assessed as Fe(3+)-ADP/NADPH-induced lipid peroxidation at 1 mM by TBA assay; type: functional, cell-based; in short: as §1
[8] = Distribution coefficient, log D at pH 7.4 after 4 hrs; type: physicochemical; settings: octanol/water; in short: as §2
Hepatocyte [9] = assay: Antioxidant activity Wistar rat hepatocyte membrane assessed as Fe(3+)-ADP/NADPH-induced lipid peroxidation at 50 uM by TBA assay; type: functional; in short: as §1

Structure (SMILES)	IC50 (Hepatocyte [1]) [µM]	EC50 (Aorta [2]) [µM]	EC50 (Aorta [3]) [µM]	pKa [4]	logD at 4 h [5]	logD at 4 h [6]	Activity (Hepatocyte [7])	logD at 4 h [8]	Activity (Hepatocyte [9]) [%]
O=C1OC(C(O)CO)C(OCCCCCCO[N+](=O)[O-])=C1O (configuration not stated)	80	2.1	> 100	7.6	0.86	0.76	–	–	–
O=C1OC(C(O)CO)C(O)=C1OCCCOc1no[n+]([O-])c1-c1ccccc1 (configuration not stated)	392	32	> 100	3.44	1.71	-1.35	–	–	–
O=C1OC(C(O)CO)C(OCCCOc2no[n+]([O-])c2S(=O)(=O)c2ccccc2)=C1O (configuration not stated)	80	0.034	7	7.62	1.18	0.98	–	–	–
O=C1OC(C(O)CO)C(O)=C1OCCCO[N+](=O)[O-] (configuration not stated)	–	–	–	3.19	-0.26	–	inactive	< -2	–
O=C1O[C@H]([C@@H](O)CO)C(O)=C1O [ASCORBIC ACID]	–	–	–	–	-1.65	–	–	–	77
O=C1OC(C(O)CO)C(OCCCOc2no[n+]([O-])c2-c2ccccc2)=C1O (configuration not stated)	17	3.8	80.9	7.6	1.53	1.13	–	–	–
O=C1OC(C(O)CO)C(O)=C1OCCCCCCO[N+](=O)[O-] (configuration not stated)	> 1000	7.1	> 100	3.56	0.84	-1.93	–	–	–
NC(=O)c1c(COC2=C(O)C(=O)OC2C(O)CO)no[n+]1[O-] (configuration not stated)	> 1000	6	> 100	7.07	-0.99	-1.44	–	–	–
O=C1OC(C(O)CO)C(OCCCO[N+](=O)[O-])=C1O (configuration not stated)	454	55	> 100	7.55	-0.48	-0.55	–	–	–
O=C1OC(C(O)CO)C(OCCCCC(CO[N+](=O)[O-])O[N+](=O)[O-])=C1O (configuration not stated)	28	0.72	> 100	7.64	0.78	0.66	–	–	–
COC1=C(O)[C@@H]([C@@H](O)CO)OC1=O	–	–	–	3.23	-1.44	–	inactive	< -2	–
COC1=C(O)C(=O)O[C@@H]1[C@@H](O)CO	> 1000	–	–	7.54	-1.41	-1.61	–	–	–
